# Key:
# [1] = tested on: Mycobacterium tuberculosis; assay: Antimycobacterial activity against Mycobacterium tuberculosis H37Rv; format: functional
# In short: (§1)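 Classical test-tube successive twofold dilution in Youmans' modification of Proskauer and Beck liquid medium with 10% bovine serum. Inoculum from 14-day-old cultures. Compounds dissolved in ethylene glycol (stock 10 mg/mL), tested at […]. Incubation at 37 °C. MIC is the lowest concentration inhibiting growth relative to a compound-free tube. Isoniazid, pyrazinamide and rifampicin served as references.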
# [2] = tested on: Mycobacterium tuberculosis; assay: Antimycobacterial activity against patient derived Mycobacterium tuberculosis Spec. 210; format: functional; in short: as §1
# Staphylococcus aureus [3] = assay: Antibacterial activity against Staphylococcus aureus ATCC 25923 assessed as reduction in bacterial growth incubated for 24 hrs by broth microdilution assay; format: functional
# In short: (§2)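 Twofold serial broth microdilution in Mueller-Hinton broth, supplemented with 5% lysed sheep blood for fastidious species. […]. Inoculum was set to 0.5 McFarland in 0.85% NaCl, giving a final 1.5 × 10⁶ CFU/mL. Plates were incubated 24 h at 35 °C. MIC was read visually as the lowest concentration with complete growth inhibition. Controls: 10% DMSO (final), growth and sterility. Triplicate.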
# Staphylococcus aureus [4] = assay: Antibacterial activity against Staphylococcus aureus ATCC 6538 assessed as reduction in bacterial growth incubated for 24 hrs by broth microdilution assay; format: functional; in short: as §2
# Staphylococcus aureus [5] = assay: Antibacterial activity against Staphylococcus aureus ATCC 43300 assessed as reduction in bacterial growth incubated for 24 hrs by broth microdilution assay; format: functional; in short: as §2
# [6] = tested on: Staphylococcus epidermidis; assay: Antibacterial activity against Staphylococcus epidermidis ATCC 12228 assessed as reduction in bacterial growth incubated for 24 hrs by broth microdilution assay; format: functional; in short: as §2
# Micrococcus luteus = assay: Antibacterial activity against Micrococcus luteus ATCC 10240 assessed as reduction in bacterial growth incubated for 24 hrs by broth microdilution assay; format: functional; in short: as §2
# Bacillus subtilis = assay: Antibacterial activity against Bacillus subtilis ATCC 6633 assessed as reduction in bacterial growth incubated for 24 hrs by broth microdilution assay; format: functional; in short: as §2
# Bacillus cereus = assay: Antibacterial activity against Bacillus cereus ATCC 10876 assessed as reduction in bacterial growth incubated for 24 hrs by broth microdilution assay; format: functional; in short: as §2
# Streptococcus pyogenes = assay: Antibacterial activity against Streptococcus pyogenes ATCC 19615 assessed as reduction in bacterial growth incubated for 24 hrs by broth microdilution assay; format: functional; in short: as §2
# Streptococcus pneumoniae = assay: Antibacterial activity against Streptococcus pneumoniae ATCC 49619 assessed as reduction in bacterial growth incubated for 24 hrs by broth microdilution assay; format: functional; in short: as §2
# Streptococcus mutans = assay: Antibacterial activity against Streptococcus mutans ATCC 25175 assessed as reduction in bacterial growth incubated for 24 hrs by broth microdilution assay; format: functional; in short: as §2
# Escherichia coli = assay: Antibacterial activity against Escherichia coli ATCC 25922 assessed as reduction in bacterial growth incubated for 24 hrs by broth microdilution assay; format: functional; in short: as §2
# Proteus mirabilis = assay: Antibacterial activity against Proteus mirabilis ATCC […] assessed as reduction in bacterial growth incubated for 24 hrs by broth microdilution assay; format: functional; in short: as §2
# Klebsiella pneumoniae = assay: Antibacterial activity against Klebsiella pneumoniae ATCC 13883 assessed as reduction in bacterial growth incubated for 24 hrs by broth microdilution assay; format: functional; in short: as §2
# Pseudomonas aeruginosa = assay: Antibacterial activity against Pseudomonas aeruginosa ATCC 9027 assessed as reduction in bacterial growth incubated for 24 hrs by broth microdilution assay; format: functional; in short: as §2
# Candida albicans [7] = assay: Antifungal activity against Candida albicans ATCC […] assessed as reduction in fungal growth incubated for 48 hrs by broth microdilution assay; format: functional
# In short: (§3)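 Yeasts were tested by twofold broth microdilution in Mueller-Hinton broth with 2% glucose at final concentrations of 0.98–1000 µg/mL. Inoculum was prepared from 0.5 McFarland suspensions in 0.85% NaCl, giving a final 5 × 10⁴ CFU/mL. Incubation was 48 h at 30 °C. MIC was the lowest concentration visually showing complete growth inhibition. Controls: 10% DMSO (final), growth and sterility. Triplicate.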
# Candida albicans [8] = assay: Antifungal activity against Candida albicans ATCC 2091 assessed as reduction in fungal growth incubated for 48 hrs by broth microdilution assay; format: functional; in short: as §3
# Candida parapsilosis = assay: Antifungal activity against Candida parapsilosis ATCC 22019 assessed as reduction in fungal growth incubated for 48 hrs by broth microdilution assay; format: functional; conditions: Lodderomyces parapsilosis; in short: as §3
# B16-F10 = assay: Cytotoxicity against mouse B16-F10 cells assessed as reduction in cell viability incubated for 72 hrs by MTT assay; format: cell-based; conditions: B16-F10, 72 h
# NHDF = assay: Cytotoxicity against human NHDF cells assessed as reduction in cell viability incubated for 72 hrs by MTT assay; format: cell-based
compound,measurement,setting,value
N/C(=N\NC(=S)N1CCCCC1)c1cc(Sc2ccccc2)ccn1,MIC,[1],12.5 mg/L
same,MIC,[2],12.5 mg/L
N/C(=N\NC(=S)N1CCCC1)c1cc(N2CCCC2)ccn1,MIC,[1],6.25 mg/L
same,MIC,[2],6.25 mg/L
N/C(=N\NC(=S)N1CCN(c2ccccc2)CC1)c1cc(Sc2ccccc2)ccn1,MIC,[1],25 mg/L
same,MIC,[2],25 mg/L
N/C(=N\NC(=S)N1CCCCC1)c1cc(N2CCCC2)ccn1,MIC,[1],6.25 mg/L
same,MIC,[2],6.25 mg/L
N/C(=N\NC(=S)N1CCCCC1)c1cc(Oc2ccccc2)ccn1,MIC,[1],12.5 mg/L
same,MIC,[2],12.5 mg/L
N/C(=N\NC(=S)N1CCN(c2ccccc2)CC1)c1cc(Oc2ccccc2)ccn1,MIC,[1],25 mg/L
same,MIC,[2],25 mg/L
N/C(=N\NC(=S)N1CCN(c2ccccc2)CC1)c1cc(N2CCN(c3ccccc3)CC2)ccn1,MIC,[1],25 mg/L
same,MIC,[2],25 mg/L
N/C(=N\NC(=S)N1CCCCC1)c1cc(N2CCOCC2)ccn1,MIC,[1],6.25 mg/L
same,MIC,[2],6.25 mg/L
N/C(=N\NC(=S)N1CCOCC1)c1cc(N2CCOCC2)ccn1,MIC,[1],3.1 mg/L
same,MIC,[2],3.1 mg/L
same,MIC,Staphylococcus aureus [3],15.6 mg/L
same,MIC,Staphylococcus aureus [4],15.6 mg/L
same,MIC,Staphylococcus aureus [5],15.6 mg/L
same,MIC,[6],15.6 mg/L
same,MIC,Micrococcus luteus,7.8 mg/L
same,MIC,Bacillus subtilis,31.3 mg/L
same,MIC,Bacillus cereus,31.3 mg/L
same,MIC,Streptococcus pyogenes,1000 mg/L
same,MIC,Streptococcus pneumoniae,> 1000 mg/L
same,MIC,Streptococcus mutans,1000 mg/L
same,MIC,Escherichia coli,> 1000 mg/L
same,MIC,Proteus mirabilis,> 1000 mg/L
same,MIC,Klebsiella pneumoniae,31.3 mg/L
same,MIC,Pseudomonas aeruginosa,> 1000 mg/L
same,MIC,Candida albicans [7],31.3 mg/L
same,MIC,Candida albicans [8],31.3 mg/L
same,MIC,Candida parapsilosis,31.3 mg/L
same,IC50,B16-F10,17.8 mg/L
same,IC50,NHDF,Not Active
N/C(=N\NC(=S)N1CCCC1)c1cc(Sc2ccccc2)ccn1,MIC,[1],6.25 mg/L
same,MIC,[2],6.25 mg/L
N/C(=N\NC(=S)N1CCCCC1)c1cc(N2CCN(c3ccccc3)CC2)ccn1,MIC,[1],25 mg/L
same,MIC,[2],25 mg/L
N/C(=N\NC(=S)N1CCCC1)c1cc(N2CCOCC2)ccn1,MIC,[1],6.25 mg/L
same,MIC,[2],6.25 mg/L
N/C(=N\NC(=S)N1CCOCC1)c1cc(N2CCN(c3ccccc3)CC2)ccn1,MIC,[1],6.25 mg/L
same,MIC,[2],6.25 mg/L
N/C(=N\NC(=S)N1CCCC1)c1cc(N2CCN(c3ccccc3)CC2)ccn1,MIC,[1],12.5 mg/L
same,MIC,[2],12.5 mg/L
N/C(=N\NC(=S)N1CCN(c2ccccc2)CC1)c1cc(N2CCOCC2)ccn1,MIC,[1],6.25 mg/L
same,MIC,[2],6.25 mg/L
N/C(=N\NC(=S)N1CCN(c2ccccc2)CC1)c1cc(N2CCCC2)ccn1,MIC,[1],6.25 mg/L
same,MIC,[2],6.25 mg/L
O=C(O)c1cn(C2CC2)c2cc(N3CCNCC3)c(F)cc2c1=O [CIPROFLOXACIN],MIC,Staphylococcus aureus [3],0.49 mg/L
same,MIC,Staphylococcus aureus [4],0.24 mg/L
same,MIC,Staphylococcus aureus [5],0.24 mg/L
same,MIC,[6],0.49 mg/L
same,MIC,Micrococcus luteus,0.98 mg/L
same,MIC,Bacillus subtilis,0.03 mg/L
same,MIC,Bacillus cereus,0.12 mg/L
same,MIC,Proteus mirabilis,0.03 mg/L
same,MIC,Klebsiella pneumoniae,0.12 mg/L
OC(Cn1cncn1)(Cn1cncn1)c1ccc(F)cc1F [FLUCONAZOLE],MIC,Candida parapsilosis,1.95 mg/L
NNC(=O)c1ccncc1 [ISONIAZID],MIC,[1],3.1 mg/L
same,MIC,[2],12.5 mg/L
NC(=O)c1cnccn1 [PYRAZINAMIDE],MIC,[1],25 mg/L
same,MIC,[2],> 400 mg/L
CN[C@H](CC(C)C)C(=O)N[C@H]1C(=O)N[C@@H](CC(N)=O)C(=O)N[C@H]2C(=O)N[C@H]3C(=O)N[C@H](C(=O)N[C@H](C(=O)O)c4cc(O)cc(O)c4-c4cc3ccc4O)[C@H](O)c3ccc(c(Cl)c3)Oc3cc2cc(c3O[C@@H]2O[C@H](CO)[C@@H](O)[C@H](O)[C@H]2O[C@H]2C[C@](C)(N)[C@H](O)[C@H](C)O2)Oc2ccc(cc2Cl)[C@H]1O [VANCOMYCIN],MIC,Staphylococcus aureus [3],0.98 mg/L
same,MIC,Staphylococcus aureus [4],0.49 mg/L
same,MIC,Staphylococcus aureus [5],0.49 mg/L
same,MIC,[6],0.98 mg/L
same,MIC,Micrococcus luteus,0.12 mg/L
same,MIC,Bacillus subtilis,0.24 mg/L
same,MIC,Bacillus cereus,0.98 mg/L
same,MIC,Streptococcus pyogenes,0.24 mg/L
same,MIC,Streptococcus pneumoniae,0.24 mg/L
same,MIC,Streptococcus mutans,0.98 mg/L

# Reference: ChEMBL document CHEMBL4765265, “4-Substituted picolinohydrazonamides as a new class of potential antitubercular agents” (Eur J Med Chem, 2020)
